Format in all cases: functional
Experiment [1] concerns Mycolicibacterium fortuitum. Nature of the experiment: Antimycobacterial activity against Mycobacterium fortuitum ATCC 6841 after 72 hrs by MTT assay. The note with it: ATCC 6841, 72 h. The essentials:
(§1)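 Standard broth microdilution MIC in Ca2+/Mg2+-adjusted Mueller-Hinton broth; strains kept on Columbia blood agar with 5% defibrinated horse blood. DMSO stocks diluted into MHB, 2-fold series with final range […]. Inoculum from 0.5 McFarland standard in saline, final 5 × 10^5 cfu/mL; 37 °C for 72 h. Growth read by MTT (20 min, 37 °C, blue = growth); MIC = lowest concentration with no growth.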

Another experiment deals with Mycolicibacterium phlei. Nature of the experiment: Antimycobacterial activity against Mycobacterium phlei ATCC 11758 after 72 hrs by MTT assay. To be noted: ATCC 11758, 72 h. A digest of the protocol:
as §1
A general note: Formazan colour is commonly taken as a measure of viable cells.

The subject of another experiment is Mycolicibacterium aurum. Nature of the experiment: Antimycobacterial activity against Mycobacterium aurum after 120 hrs by MTT assay. The essentials: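 Broth microdilution MIC in Ca2+/Mg2+-adjusted Mueller-Hinton broth; strain maintained on Columbia blood agar with 5% defibrinated horse blood. Compounds dissolved in DMSO, diluted into MHB, 2-fold serial dilutions giving final 512 to 1 μg/mL. Inoculum from 0.5 McFarland in saline, final 5 × 10^5 cfu/mL. Incubated 37 °C, 120 h. MTT added, 20 min at 37 °C; blue indicates growth; MIC = lowest concentration without growth.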

The test system of experiment [2] is Mycolicibacterium smegmatis. In words: Antimycobacterial activity against Mycobacterium smegmatis ATCC 14468 after 72 hrs by MTT assay. The note with it: ATCC 14468, 72 h. The essentials:
as §1

Converted amounts (≈) assume the structure as drawn.

The term MIC denotes the lowest concentration found to suppress growth. Read a high MIC as a less susceptible organism. In the case of `NNC(=O)c1ccncc1` [ISONIAZID], the MIC in experiment [1] came out at 0.5 µg/mL (≈ 3.65 µM); against Mycolicibacterium phlei, 4 µg/mL (≈ 29.2 µM); against Mycolicibacterium aurum it was 2 µg/mL (≈ 14.6 µM); in experiment [2], 1 µg/mL (≈ 7.29 µM).

As to `CC(=O)OC/C(C)=C/CC/C(C)=C/CC/C(C)=C/Cc1c(O)c2ccccc2oc1=O`, the MIC came out at 32 µg/mL (≈ 75.4 µM) in experiment [1], 8 µg/mL (≈ 18.8 µM) with Mycolicibacterium phlei, 16 µg/mL (≈ 37.7 µM) in the experiment with Mycolicibacterium aurum and 8 µg/mL (≈ 18.8 µM) in experiment [2].

Regarding `C/C(=C\CC/C(C)=C/Cc1c(O)c2ccccc2oc1=O)CC/C=C(\C)COC(=O)c1ccccc1`, the MIC in experiment [1] worked out at 16 µg/mL (≈ 32.9 µM); against Mycolicibacterium phlei, 2 µg/mL (≈ 4.11 µM); in the experiment with Mycolicibacterium aurum, 8 µg/mL (≈ 16.4 µM); in experiment [2], 2 µg/mL (≈ 4.11 µM).

For `CC[C@@H](CO)NCCN[C@@H](CC)CO` [ETHAMBUTOL], the MIC in experiment [1] worked out at 8 µg/mL (≈ 39.2 µM); in the experiment with Mycolicibacterium phlei it was 2 µg/mL (≈ 9.79 µM); against Mycolicibacterium aurum, 0.5 µg/mL (≈ 2.45 µM); in experiment [2], 0.5 µg/mL (≈ 2.45 µM).

With `CC(C)=CCC/C(C)=C/CC/C(C)=C/Cc1c(O)c2ccccc2oc1=O`, the minimal inhibitory concentration (MIC) in experiment [1] amounted to 2 µg/mL (≈ 5.46 µM); in the experiment with Mycolicibacterium phlei, 2 µg/mL (≈ 5.46 µM); against Mycolicibacterium aurum it was 2 µg/mL (≈ 5.46 µM); in experiment [2], 0.5 µg/mL (≈ 1.36 µM).

As for `CCCCCCCCCc1c(O)c2ccccc2oc1=O`, the MIC in experiment [1] came out at 3.5 µg/mL (≈ 12.1 µM).

For `C/C(=C\CC/C(C)=C/CC/C(C)=C/Cc1c(O)c2ccccc2oc1=O)CO`, the MIC in experiment [1] was determined as 64 µg/mL (≈ 167 µM); in the experiment with Mycolicibacterium phlei, 16 µg/mL (≈ 41.8 µM); against Mycolicibacterium aurum, 32 µg/mL (≈ 83.7 µM); in experiment [2], 16 µg/mL (≈ 41.8 µM).

For the origin of these results see ChEMBL document CHEMBL1148987, “Antimycobacterial coumarins from the sardinian giant fennel (Ferula communis)” (2004).
